Source: PubChem
Kir21 inh: inhibitors of mouse Kir2.1 inward-rectifier potassium channel | AID 1672 | P35561 | actives 0.85% (n = 310,000) | HEK293-Kir2.1, FluxOR thallium flux fluorescence; active compounds read low | B-score at 10 µM;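 active = fluorescence ratio B-score at or below minus 3 SD of library scores, with starting-brightness B-score within 2 SD, cut at about -4.2 in these data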;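 note: channel flux triggered by added potassium and thallium sulfate stimulus; B-score of peak minus minimum fluorescence over baseline after thallium stimulus; more negative B-score means stronger Kir2.1 block with less thallium influx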
KCNQ1 pot: potentiates or activates the human KCNQ1 potassium channel; P51787; CHO-K1 KCNQ1, thallium flux FluxOR fluorescence; active compounds read high; B-score at 10 µM; actives 0.35% (n = 310,000);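 active = fluorescence ratio B-score, a plate-corrected score, at least three library SD, with initial intensity B-score within 5 SD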
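Doses: Single concentration per compound, DMSO matched to controls | Test system: KCNQ1-transfected CHO-K1 cells | Timing: 90 min dye loading and 20 min compound exposure, both at room temperature | Measured by: Kinetic FluxOR thallium fluorescence, 10-s 1-Hz baseline, 110-s post-stimulus read | Medium: Assay buffer with matched DMSO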
KCNQ1 block: blocks the human KCNQ1 potassium channel; AID 2642; CHO-K1 KCNQ1, FluxOR thallium flux fluorescence; active compounds read high; B-score at 10 µM; actives 1.3% (n = 310,000);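 active = compounds whose thallium flux B-score, printed positive for inhibition, exceeds three library SD while starting fluorescence stays within three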;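 note: channel opened by potassium depolarization with thallium stimulus after 20 min compound exposure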
hERG rescue: compounds protecting human hERG from proarrhythmic drug block | Q12809 | CHO-hERG, FluxOR thallium flux, dofetilide IC70 present | activation (rescue from dofetilide block), less the hit threshold, % at 10 µM | actives 0.51% (n = 310,000) | AID 1511;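 active = activation above the mean of controls blocked by dofetilide plus 5 SD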;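 note: thallium influx through hERG after potassium depolarization seen as dye fluorescence rise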
Target sequence (Q12809 whole entry, looked up): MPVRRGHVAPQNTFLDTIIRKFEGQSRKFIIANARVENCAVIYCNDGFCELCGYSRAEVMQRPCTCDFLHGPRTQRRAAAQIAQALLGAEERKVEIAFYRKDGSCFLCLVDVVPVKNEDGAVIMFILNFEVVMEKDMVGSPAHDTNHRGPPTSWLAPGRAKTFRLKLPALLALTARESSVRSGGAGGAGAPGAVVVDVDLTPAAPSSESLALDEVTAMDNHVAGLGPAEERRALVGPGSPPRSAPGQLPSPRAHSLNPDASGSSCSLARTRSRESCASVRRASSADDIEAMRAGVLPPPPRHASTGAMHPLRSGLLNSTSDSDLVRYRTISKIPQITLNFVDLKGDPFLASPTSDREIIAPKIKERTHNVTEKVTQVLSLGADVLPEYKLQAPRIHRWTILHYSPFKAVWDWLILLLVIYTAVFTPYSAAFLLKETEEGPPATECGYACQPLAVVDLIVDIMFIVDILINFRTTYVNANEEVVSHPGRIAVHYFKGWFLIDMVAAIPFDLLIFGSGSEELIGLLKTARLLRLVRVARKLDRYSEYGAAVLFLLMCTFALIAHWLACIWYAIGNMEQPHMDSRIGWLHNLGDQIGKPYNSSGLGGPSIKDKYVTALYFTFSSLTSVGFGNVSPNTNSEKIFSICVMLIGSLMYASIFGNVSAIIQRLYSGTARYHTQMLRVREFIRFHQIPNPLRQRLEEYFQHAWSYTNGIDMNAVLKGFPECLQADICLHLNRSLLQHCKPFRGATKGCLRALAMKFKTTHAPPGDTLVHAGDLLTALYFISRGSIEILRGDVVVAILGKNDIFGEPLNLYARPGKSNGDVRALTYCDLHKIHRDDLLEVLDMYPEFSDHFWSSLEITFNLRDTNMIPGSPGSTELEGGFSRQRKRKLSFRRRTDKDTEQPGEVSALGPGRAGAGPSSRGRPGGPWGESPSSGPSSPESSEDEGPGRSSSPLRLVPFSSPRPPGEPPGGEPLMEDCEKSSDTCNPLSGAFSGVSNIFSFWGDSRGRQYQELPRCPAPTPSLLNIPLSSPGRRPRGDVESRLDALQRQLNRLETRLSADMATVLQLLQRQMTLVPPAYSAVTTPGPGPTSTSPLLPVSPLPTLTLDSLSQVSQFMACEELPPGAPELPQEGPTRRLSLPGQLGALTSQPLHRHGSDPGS
KCNK3 block: human KCNK3 channel inhibition, primary screen; O14649; CHO-KCNK3 thallium flux, FluxOR fluorescence; active compounds read low; B-score at 10 µM; actives 0.84% (n = 340,000); AID 602410;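 active = B-score under library mean minus 4 SD, starting fluorescence ratio at most library mean plus 5 SD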;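 note: more negative B-score means stronger inhibition of thallium flux through KCNK3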
KCNK9 block: blocks the human KCNK9 two-pore domain potassium channel; Q9NPC2; HEK293 KCNK9, FluxOR thallium flux fluorescence; active compounds read low; B-score at 10 µM; actives 1.2% (n = 310,000); AID 488922;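 active = ratio B-score over 3 SD below the library mean, with starting fluorescence within 5 SD of its mean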;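 note: negative B-score means less thallium flux so channel inhibition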
An asterisk follows results filed as active; i = inactive; . = no result given. Most compounds without a hit are left out; they make up all but 3.7% or so of the library.

SMILES	Kir21 inh	KCNQ1 pot	KCNQ1 block	hERG rescue	KCNK3 block	KCNK9 block
Cc1c(C(=O)Nc2ccccc2)cn2c(nc3ccccc32)c1C#N	-0.07	i	i	-2	i	i
CCn1c(SCC(=O)Nc2nccs2)nnc1-c1cc2cccc(OC)c2o1	-1.9	i	i	-6	i	i
Oc1c(Br)cc(Br)cc1C=Nc1ccc2c(c1)OCO2	-0.44	14*	i	-4	i	i
S=C(NCCCc1ccccc1)Nc1ccccc1	-1.6	i	i	-5	i	i
Cc1ccc(SCCNC(=O)c2ccc(C)c(S(=O)(=O)Nc3cccc(C)c3)c2)cc1	0.92	i	i	-3	-11*	i
CN(Cc1ccccc1F)C(=O)c1sccc1-c1ccccc1	-12*	i	i	-12	i	i
COC(=O)C1CN(S(=O)(=O)c2ccccc2)CCN1S(=O)(=O)c1ccccc1 (centres undefined)	-1.4	i	i	-12	i	-7.3*
CCCCc1ccc(/C=C2\C(=O)c3ccccc3C(O)=C2C(=O)OCC)cc1	-0.62	9*	i	-11	.	i
Cn1nc(OC(=O)Nc2ccc(Cl)cc2)cc1C(F)(F)F	0.96	i	8*	-14	.	i
CCCS(=O)(=O)N1CCCC(C(=O)NCc2ccc(C)cc2)C1 (centres undefined)	1	i	i	-1	i	i
CCN(C(=O)CSc1nc2cc(Cl)ccc2c(=O)n1CC(C)C)C1CCS(=O)(=O)C1 (centres undefined)	0.79	i	i	-14	-11*	i
O=C(COC(=O)c1ccco1)Nc1nc2ccccc2s1	0.03	i	i	7.3*	i	i
N#C/C(=C\c1ccc(-c2ccc([N+](=O)[O-])cc2)o1)C(=O)Nc1nc(-c2cccs2)cs1	0.08	i	i	-10	i	i
N/C(=N\OC(=O)CCC1CCCC1)c1ccccn1	0.05	i	i	-5	i	i
CCOC(=O)c1cnc(N2CCN(C(=O)OCC)CC2)[nH]c1=O	-0.04	i	i	-7	i	i
Cc1ccc2c(c1)c(-c1ccccc1)nc1nnnn12	-0.52	i	i	6.0*	i	i
Cc1ccc(C(=O)NC(=S)NNC(=O)c2ccccc2O)cc1	-0.33	i	i	-12	i	i
c1ccc2c(c1)OC(CCCN1CCCCC1)c1ccccc1S2 (centres undefined)	-5.8*	i	i	-10	i	i
Cc1nnc(C)n1/N=C/c1cc(Br)cc(Br)c1O	-2.6	15*	i	12*	i	i
O=C(Nc1ccc(Oc2ccc(NC(=O)Nc3ccccc3Cl)cc2)cc1)Nc1ccccc1Cl	1.4	i	i	-4	i	i
C[n+]1c2n(c3ccccc31)N=C(c1ccc(-c3ccccc3)cc1)CS2	-2.9	i	12*	-25	i	i
Cc1c(C(=O)N2CCOCC2)oc2ccc(S(=O)(=O)N3CCCC3)cc12	-1.9	i	i	3	i	i
O=S(=O)(Nc1ncccn1)c1ccc(NC(=S)N2CCN(Cc3ccc(F)cc3Cl)CC2)cc1	1.7	i	i	-10	i	i
Cc1ccc(NC(=O)COC(=O)c2ccc(Cl)nc2)cc1S(=O)(=O)N1CCCCC1	.	.	.	.	i	.
COC(=O)c1ccc(COc2ccccc2/C=C(\C#N)C(=O)Nc2ccc(C)cc2C)cc1	-0.17	i	i	-4	i	-7.1*
CS(=O)(=O)N(CC(=O)N1CCOCC1)c1cc(C(F)(F)F)ccc1Cl	1.2	i	i	7.3*	i	i
O=C(C=Cc1cccc(O)c1)c1ccccc1O	.	.	.	.	-9.9*	.
c1cncc(-c2nnc(-c3ccco3)o2)c1	0.33	i	i	6.3*	i	i
O=C(c1cc(F)ccc1F)C1CCCN(C(=O)c2cccs2)C1 (centres undefined)	-1.4	i	i	-3	i	i
Clc1ccc(OCCCNCc2ccccc2)c2ccccc12	-13*	i	i	-23	i	i
